According to ChEMBL document CHEMBL4190405, “Scaffold-Hopping Approach To Discover Potent, Selective, and Efficacious Inhibitors of NF-κB Inducing Kinase” (J Med Chem, 2018):
Values after ≈ are worked out from the molar mass of the structure shown.

Columns and labels:
[1] = Lipophilicity, log D of the compound at pH 7.4 by LC-MS based shake flask method; assay type: physicochemical; conditions: buffer
How it was run: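 LogD at pH 7.4 measured by a high-throughput microscale shake-flask method with LC-MS/MS quantitation.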

[2] = Oral bioavailability in CD-1 mouse at 5 mg/kg via gavage administered as single dose; assay type: ADME, organism-based; conditions: in vivo
[3] = Oral bioavailability in Beagle dog at 5 mg/kg via gavage administered as single dose; assay type: ADME, organism-based, Canis lupus familiaris; conditions: in vivo
[4] = Apparent permeability from apical to basolateral side in MDCK cells; assay type: ADME, cell-based, Canis lupus familiaris; conditions: dog
[5] = Kinetic solubility of the compound; assay type: physicochemical; conditions: read-out: Kinetic_solubility
[6] = Apparent permeability from basolateral to apical side in MDCK cells; assay type: ADME, cell-based, Canis lupus familiaris; conditions: dog
[7] = Oral bioavailability in Sprague-Dawley rat at 5 mg/kg via gavage administered as single dose; assay type: ADME, organism-based; conditions: in vivo
[8] = Volume of distribution in CD-1 mouse; assay type: ADME, organism-based; conditions: in vivo
[9] = Volume of distribution in cynomolgus monkey; assay type: ADME, organism-based, Macaca fascicularis; conditions: in vivo
[10] = Oral bioavailability in cynomolgus monkey at 5 mg/kg via gavage administered as single dose; assay type: ADME, organism-based, Macaca fascicularis; conditions: in vivo
[11] = Volume of distribution in Beagle dog; assay type: ADME, organism-based, Canis lupus familiaris; conditions: in vivo
[12] = Volume of distribution in Sprague-Dawley rat; assay type: ADME, organism-based; conditions: in vivo

| SMILES | logD [1] | further results |
| --- | --- | --- |
| CN1CC[C@@](O)(C#Cc2ccnc(-n3ccc(C(N)=O)n3)c2)C1=O | 0.61 |  |
| CN1CC[C@@](O)(C#Cc2ccnc(-n3nc(C(N)=O)cc3N)c2)C1=O | 2 |  |
| CN1CC[C@@](O)(C#Cc2cccc(-c3nc(C(N)=O)c4ccccn34)c2)C1=O | 1.3 |  |
| CN1CC[C@@](O)(C#Cc2cccc(-n3cc(C(N)=O)c4cccnc43)c2)C1=O | 2.4 |  |
| CN1CC[C@@](O)(C#Cc2cccc(-n3nc(C(N)=O)c4cc(F)ccc43)c2)C1=O | 2.6 |  |
| CN1CC[C@@](O)(C#Cc2cccc(-n3nc(C(N)=O)c4cccnc43)c2)C1=O | 1.6 |  |
| CCOc1ccn2c(-c3cccc(C#C[C@]4(O)CCN(C)C4=O)c3)nc(C(N)=O)c2c1 | 1.9 |  |
| CN1CC[C@@](O)(C#Cc2ccnc(-n3nc(C(N)=O)c4ccccc43)c2)C1=O | 1.9 |  |
| CN1CC[C@@](O)(C#Cc2cccc(-n3nc(C(N)=O)c4ccccc43)c2)C1=O | 2.1 |  |
| CN1CC[C@@](O)(C#Cc2ccnc(-n3nc(C(N)=O)cc3C3CC3)c2)C1=O | 2 |  |
| CN1CC[C@@](O)(C#Cc2ccnc(-n3nc(C(N)=O)c4c3CCCC4)c2)C1=O | 1.9 |  |
| CN1CC[C@@](O)(C#Cc2cccc(-c3nc(C(N)=O)n4ccccc34)c2)C1=O | 2.2 |  |

Second part, led by results:

| logD [1] | SMILES | further results |
| --- | --- | --- |
| 1.9 | COc1cnc2c(c1)c(C(N)=O)nn2-c1cccc(C#C[C@]2(O)CCN(C)C2=O)c1 |  |
| 2.4 | COc1ccc2c(-c3cccc(C#C[C@]4(O)CCN(C)C4=O)c3)nc(C(N)=O)n2c1 |  |
| 1.6 | CN1CC[C@@](O)(C#Cc2cccc(-c3ccnc(C(N)=O)n3)c2)C1=O |  |
| 1.6 | CN1CC[C@@](O)(C#Cc2cccc(-c3cccc(C(N)=O)n3)c2)C1=O |  |
| 1.9 | COc1cc(C(N)=O)nc(-c2cccc(C#C[C@]3(O)CCN(C)C3=O)c2)c1 | bioavailability [2]: 54%; bioavailability [3]: 56%; Papp A→B [4]: 73 nm/s; solubility kinetic [5]: 139 µM (≈ 50.8 µg/mL); Papp B→A [6]: 102 nm/s; bioavailability [7]: 97%; Vd [8]: 1.58 L/kg; Vd [9]: 1.39 L/kg; bioavailability [10]: > 100%; Vd [11]: 0.778 L/kg; Vd [12]: 1.35 L/kg |
| 1.6 | CN1CC[C@@](O)(C#Cc2cccc(-c3cccc(C(N)=O)c3)c2)C1=O |  |
| 1.8 | COc1cc(C(N)=O)nc(-c2cccc(C#C[C@]3(O)CCN(C)C3=O)c2)n1 |  |
| 2.5 | CN1CC[C@@](O)(C#Cc2cccc(-c3cc4ccccc4c(C(N)=O)n3)c2)C1=O |  |
| 1.7 | CN1CC[C@@](O)(C#Cc2cccc(-c3ccc(N)c(C(N)=O)n3)c2)C1=O |  |
| 1 | CN1CC[C@@](O)(C#Cc2cccc(-c3cncc(C(N)=O)n3)c2)C1=O |  |
